Assay results from different studies.
Compare with care: the assays were run in different laboratories.
Mode: inhibitor
P4HB: Protein disulfide-isomerase (P4HB, Homo sapiens, UniProt P07237)
VCP: Transitional endoplasmic reticulum ATPase (VCP, Homo sapiens, UniProt P55072)
BLK: Tyrosine-protein kinase Blk (BLK, Homo sapiens, UniProt P51451)
SLCO1B3 S112A: Solute carrier organic anion transporter family member 1B3 (SLCO1B3, Homo sapiens, UniProt Q9NPD5, S112A)
SLC2A9: Solute carrier family 2, facilitated glucose transporter member 9 (SLC2A9, Homo sapiens, UniProt Q9NRM0)
HDAC4: Histone deacetylase 4 (HDAC4, Homo sapiens, UniProt P56524)

The IC50 of `O=C(O[C@@H]1Cc2c(O)cc(O)cc2O[C@@H]1c1ccc(O)c(O)c1)c1cc(O)c(O)c(O)c1` is reported as > 500 µM (P4HB; enzyme activity; fluorescence).
`Cc1cc2c(C(N)=O)cccc2n1-c1nc(NCc2ccccc2)c2c(n1)NC(C)CC2` (centres unmarked) has an IC50 of 0.039 µM (VCP; enzyme activity; ADP detection).
The IC50 of `O=C1C[C@@H](c2ccccc2)Oc2cc(O)cc(O)c21` is reported as > 500 µM (P4HB; enzyme activity; fluorescence).
For `CN(Cc1cnc2nc(N)nc(N)c2n1)c1ccc(C(=O)N[C@@H](CCC(=O)O)C(=O)O)cc1`, the IC50 was 0.498 µM (Solute carrier organic anion transporter family member 1B3 (SLCO1B3, Homo sapiens, UniProt Q9NPD5); transporter uptake; radiometric; 2 min).
`CC#CC(=O)N1CC[C@@H](n2c(=O)n(-c3ccc(Oc4ccccc4)cc3)c3c(N)ncnc32)C1` gave an IC50 of 0.793 µM (BLK; enzyme activity).
For `Cc1cc2c(C(N)=O)nccc2n1-c1nc2c(c(NCc3ccccc3)n1)CCCN2`, the IC50 was 0.121 µM (VCP; enzyme activity; ADP detection).
For `C[C@H]1CN(C2COC2)CCN1c1ccc(Nc2cc(-c3ccnc(N4CCn5c(cc6c5CC(C)(C)C6)C4=O)c3CO)cn(C)c2=O)nc1`, the IC50 was > 5 µM (BLK; enzyme activity).
For `CC(=O)O[C@H]1C(=O)[C@@]2(C)[C@H]([C@H](OC(=O)c3ccccc3)[C@]3(O)C[C@H](OC(=O)[C@H](O)[C@@H](NC(=O)c4ccccc4)c4ccccc4)C(C)=C1C3(C)C)[C@]1(OC(C)=O)CO[C@@H]1C[C@@H]2O`, the IC50 was 87.7 µM (SLCO1B3 S112A; transporter uptake; radiometric; 2 min).
The IC50 of `O=C(O[C@@H]1Cc2c(O)cc(O)cc2O[C@@H]1c1cc(O)c(O)c(O)c1)c1cc(O)c(O)c(O)c1` is reported as 243 µM (P4HB; enzyme activity; fluorescence).
With `CCc1oc2ccccc2c1C(=O)c1cc(Br)c(O)c(Br)c1` the IC50 was 87.6 µM (SLC2A9; transporter uptake; oocytes).
For `Cc1cc2c(C(N)=O)cncc2n1-c1nc2c(c(NCc3ccccc3)n1)CCCN2`, the IC50 was 0.082 µM (VCP; enzyme activity; ADP detection).
With `Nc1cnccc1Nc1ccc(Cl)c(Cl)c1` the IC50 was > 100 µM (G/T mismatch-specific thymine DNA glycosylase (TDG, Homo sapiens, UniProt Q13569); enzyme activity).
With `COc1ccc(N(Cc2csc(-c3ccccc3)n2)C(=O)CCCCCC(=O)NO)cc1` the IC50 was > 10 µM (HDAC4; enzyme activity).
`CC(C)n1c(/C=C/C(O)CC(O)CC(=O)O)c(-c2ccc(F)cc2)c2ccccc21` (centres unmarked) gave an IC50 of 11 µM (Solute carrier organic anion transporter family member 1B3 (SLCO1B3, Homo sapiens, UniProt Q9NPD5, M233I); transporter uptake; radiometric; 2 min).
`C=CC(=O)Nc1cccc(Oc2nc(Nc3ccc(N4CCN(C)CC4)cc3)nc3ccoc23)c1` has an IC50 of < 0.000254 µM (BLK; enzyme activity).
The IC50 of `O=C(NO)c1ccc(Cn2cnc3c(Nc4ccc(Cl)cc4)ncnc32)cc1` is reported as 3.11 µM (HDAC4; enzyme activity).
For `Cc1cc2c(C(N)=O)cccc2n1-c1nc2c(c(NCc3cccc(O)c3)n1)CCCN2`, the IC50 was 0.014 µM (VCP; enzyme activity; ADP detection).
With `COc1cccc2c1C(=O)c1c(O)c3c(c(O)c1C2=O)C[C@@](O)(C(=O)CO)C[C@@H]3O[C@H]1C[C@H](N)[C@H](O)[C@H](C)O1` the IC50 was > 100 µM (SLCO1B3 S112A; transporter uptake; radiometric; 2 min).
`CONC(=O)c1cccc2c1cc(C)n2-c1nc2c(c(NCc3ccccc3)n1)CCCN2` gave an IC50 of 0.026 µM (VCP; enzyme activity; ADP detection).
With `COc1ccc(N(Cc2nc(-c3ccc(F)cc3)cs2)C(=O)CCCCCC(=O)NO)cc1` the IC50 was > 10 µM (HDAC4; enzyme activity).
With `O=C(O[C@@H]1[C@@H](O)[C@H](Oc2cc(O)c3c(c2)O[C@H](c2ccccc2)CC3=O)O[C@@H]2COC(=O)c3cc(O)c(O)c(O)c3-c3c(cc(O)c(O)c3O)C(=O)O[C@@H]12)c1cc(O)c(O)c(O)c1` the IC50 was 7.8 µM (Protein disulfide-isomerase A4 (PDIA4, Homo sapiens, UniProt P13667); enzyme activity; fluorescence).
With `Oc1ccc(-c2nc(-c3ccncc3)c(-c3ccc(F)cc3)[nH]2)cc1` the IC50 was 3.62 µM (Tau-tubulin kinase 2 (TTBK2, Homo sapiens, UniProt Q6IQ55); enzyme activity).
`Cc1cc2c(C(N)=O)cccc2n1-c1nc2c(c(NCc3ccccn3)n1)CCCN2` has an IC50 of 0.115 µM (VCP; enzyme activity; ADP detection).
`CCc1oc2cc(F)c(F)cc2c1C(=O)c1cc(Br)c(O)c(Br)c1` has an IC50 of 17.4 µM (SLC2A9; transporter uptake; oocytes).
`Cc1cc2c(C(N)=O)cccc2n1-c1nc2c(c(NCc3ccncc3)n1)CCCN2` has an IC50 of 0.381 µM (VCP; enzyme activity; ADP detection).
With `Cc1cc(O)c(-c2ccc([C@@H](C)CN(C)C)cc2)c2c1[nH]c(=O)c1sccc12` the IC50 was > 1 µM (Cyclin-dependent kinase 13, with cyclin K (CDK13, Homo sapiens, UniProt Q14004); enzyme activity).
